The test system of assay [1] is Tobacco mosaic virus. In words: Antiviral activity against TMV-infected tobacco leaves assessed as curative effect against viral disease at 500 mg/L. Format: functional.
Assay [2] concerns Tobacco mosaic virus. In words: Antiviral activity against TMV-infected tobacco leaves assessed as protection against viral infection at 500 mg/L. Format: functional.
In assay [3] the test system is Tobacco mosaic virus. In words: Antiviral activity against TMV-infected tobacco leaves assessed as viral inactivation at 500 mg/L. Format: functional.
Assay [4] deals with Nicotiana tabacum. The assay is described as follows: Stimulation of peroxidase activity in Nicotiana tabacum after 5 days.
For assay [5], the system named is Nicotiana tabacum. The assay is described as follows: Effect on accumulation of PR1a mRNA in tobacco leaf on day 2. Format: functional, organism-based. The method, boiled down: (§1)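 Leaf RNA came from water-, TMV- and treated-plus-TMV tobacco. PR-1a and PR-5 were amplified by semi-quantitative PCR (annealing 58 °C; 1.5% agarose, ethidium bromide) and by real-time PCR. Real-time values were taken relative to β-actin by ΔΔCT, n = 4, in triplicate.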

Assay [6] concerns Nicotiana tabacum. In words: Stimulation of L-phenylalanine ammonia-lyase level in Nicotiana tabacum assessed as per mg of protein after 7 days. Format: functional. A digest of the protocol:
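TMV-inoculated Nicotiana tabacum treated at 500 ppm and sampled at 1, 3, 5 and 7 days. Water and TMV-only treatments served as controls. Leaves were homogenized on ice in 5 mM 2-mercaptoethanol-boric acid buffer (pH 8.8) and centrifuged, and enzyme activity was read in the supernatant. PAL was expressed per mg protein. Means of n = 3, with one-way ANOVA and LSD.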

Assay [7] concerns Nicotiana tabacum. In words: Effect on accumulation of PR5 mRNA in tobacco leaf after 12 hrs. Format: functional, organism-based. A digest of the protocol:
as §1

Assay [8] has as its system Nicotiana tabacum. The assay is described as follows: Stimulation of leaf size in Nicotiana tabacum relative to water treated control. It is filed as functional, organism-based.
Assay [9] has as its system Nicotiana tabacum. The assay is described as follows: Effect on accumulation of PR5 mRNA in tobacco leaf upto […] after 1 day. Format: functional, organism-based. A digest of the protocol:
as §1

In assay [10] the test system is Nicotiana tabacum. The assay is described as follows: Effect on accumulation of PR1a mRNA in tobacco leaf upto […] after 1 day. It is filed as functional, organism-based. The method, boiled down:
as §1

Among the data in ChEMBL document CHEMBL1143938, “Synthesis and antiviral activities of novel chiral cyanoacrylate derivatives with (E) configuration” (2008) are Activity values, retold here.

Molecules are shown by their SMILES. The source made the active and inactive calls. No cut-off for these calls is given here.

Turning to `CNCC(=O)N[C@@H](CO)C(=O)N[C@H]1C(O)[C@@H](O)[C@H](n2ccc(N)nc2=O)O[C@@H]1C(N)=O` (single isomer, unassigned) [NINGNANMYCIN], the Activity is given as 57.8% in the assay with Tobacco mosaic virus [1], 100% with Tobacco mosaic virus [2] and 50% in the assay on Tobacco mosaic virus [3].
On to `CCOC(=O)/C(C#N)=C(\NCc1ccccc1)N[C@H](C)c1ccc(F)cc1`, for which the Activity with Tobacco mosaic virus [1] amounted to 64%; in the assay with Tobacco mosaic virus [2], 65.7%; in the assay on Tobacco mosaic virus [3] it was 49.5%; with Nicotiana tabacum [6], 5.88 EU/mg. Besides, the result in the assay with Nicotiana tabacum [4], in the assay on Nicotiana tabacum [5], in the assay on Nicotiana tabacum [7], in the assay on Nicotiana tabacum [8], with Nicotiana tabacum [9] and in the assay on Nicotiana tabacum [10] was Active.
